Columns and labels:
[1] = Drug level in Sprague-Dawley rat plasma at 10 mg/kg, po after 2 hrs; format: ADME, organism-based; parameters: dose 10 mg/kg, route oral
How it was run: (§1)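 Femoral-artery-cannulated male Sprague-Dawley rats (300-350 g), n = 3, were given 10 mg/kg orally in vehicle. Blood was drawn predose and at 1, 2 and 4 h; brains were collected at 4 h and stored at -80 °C. Plasma or brain homogenate was pooled from three rats per time point, protein-precipitated and analysed by LC/MS/MS. Quantitation limits were 2 ng/mL plasma and 2 ng/g brain.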

[2] = Drug level in Sprague-Dawley rat plasma at 10 mg/kg, po after 1 hr; format: ADME, organism-based; parameters: dose 10 mg/kg, route oral; how it was run: as §1
[3] = Drug level in Sprague-Dawley rat plasma at 10 mg/kg, po after 4 hrs; format: ADME, organism-based; parameters: dose 10 mg/kg, route oral; how it was run: as §1
[4] = biological target: T1, Melanin-concentrating hormone receptor 1 (Rattus norvegicus, UniProt P97639); test: Antagonist activity at rat MCHR1 expressed in HEK293 cells assessed as effect on calcium mobilization; format: functional, cell-based
T1 sequence (P97639 whole entry): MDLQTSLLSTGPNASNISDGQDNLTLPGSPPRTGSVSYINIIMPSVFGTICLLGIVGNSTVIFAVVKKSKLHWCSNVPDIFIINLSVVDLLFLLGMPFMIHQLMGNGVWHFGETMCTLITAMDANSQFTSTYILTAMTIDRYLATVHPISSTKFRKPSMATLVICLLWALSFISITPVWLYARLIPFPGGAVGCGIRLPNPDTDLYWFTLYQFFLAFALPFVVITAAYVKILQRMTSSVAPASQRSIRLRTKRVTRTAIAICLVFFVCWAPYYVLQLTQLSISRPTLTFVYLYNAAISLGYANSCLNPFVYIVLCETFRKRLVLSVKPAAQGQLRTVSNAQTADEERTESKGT
How it was run: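 HEK293 cells stably expressing rat MCH1 were seeded for 16 h, loaded with 1.5 µM Fluo4 in HBSS for 60 min, washed, and preincubated 20 min with a range of test concentrations. They were then challenged with 30 nM MCH peptide. Calcium-driven fluorescence was read on a FLIPR, and IC50 came from nonlinear curve fitting.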

[5] = Drug level in Sprague-Dawley rat brain at 10 mg/kg, po after 4 hrs; format: ADME, organism-based; parameters: dose 10 mg/kg, route oral; conditions: read-out: Drug uptake; how it was run: as §1
[6] = biological target: T1, Melanin-concentrating hormone receptor 1; test: Displacement of [3H]SNAP 7941 from rat MCHR1 expressed in HEK293 cells; format: cell-based
How it was run: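 Membranes from PEAK-RAPID HEK293 cells transiently transfected with rat MCH1 were incubated with varying concentrations of [3H]SNAP-7941. Buffer was 50 mM Tris, 10 mM MgCl2, 0.16 mM PMSF, 1 mM 1,10-phenanthroline, 0.2% BSA, pH 7.4; incubation 25 °C, 90 min. Ki is the mean ± SEM of n = 3.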

[7] = Volume of distribution in Sprague-Dawley rat at 2 mg/kg, po and 1 mg/kg, iv; format: ADME, organism-based; conditions: in vivo, read-out: Vss
How it was run: (§2)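 Male Sprague-Dawley rats (200-250 g), n = 2, received 1 mg/kg iv, then 2 mg/kg orally in the same rat 24 h later. Plasma was taken from sampled blood by centrifugation and analysed by turbulent-flow LC/MS/MS. For blood/plasma distribution, blood was spiked at 109 ng/mL. Parameters came from plasma concentration-time profiles.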

[8] = Blood clearance in Sprague-Dawley rat at 2 mg/kg, po and 1 mg/kg, iv; format: ADME, organism-based; conditions: whole blood; how it was run: as §2
[9] = Plasma clearance in Sprague-Dawley rat at 2 mg/kg, po and 1 mg/kg, iv; format: ADME, organism-based; how it was run: as §2
Rattus norvegicus [10] = test: Anxiolytic activity in rat assessed as increase in social interaction time at 0.3 mg/kg, po relative to control
[11] = Cmax in Sprague-Dawley rat at 2 mg/kg, po and 1 mg/kg, iv; format: ADME, organism-based; conditions: in vivo; how it was run: as §2
[12] = Tmax in Sprague-Dawley rat at 2 mg/kg, po and 1 mg/kg, iv; format: ADME, organism-based; conditions: in vivo; how it was run: as §2
[13] = Bioavailability in Sprague-Dawley rat at 2 mg/kg, po and 1 mg/kg, iv; format: ADME, organism-based; conditions: in vivo; how it was run: as §2
[14] = Half life in Sprague-Dawley rat at 2 mg/kg, po and 1 mg/kg, iv; format: ADME, organism-based; conditions: in vivo; how it was run: as §2
Rattus norvegicus [15] = organism: Rattus norvegicus; test: Anxiolytic activity in rat assessed as increase in social interaction time relative to control; format: functional
How it was run: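 Rats were acclimated 5 days, housed singly 5 days and handled 5 min daily. Weight-matched (±5%) unfamiliar pairs got identical treatment 1 h before testing, five pairs per group. Chlordiazepoxide 5 mg/kg was the reference. Pairs were placed 15 min in a floor-gridded arena, sessions were videotaped, and social interaction time was scored.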

[16] = Half life in Sprague-Dawley rat at 1 mg/kg, po and 1 mg/kg, iv; format: ADME, organism-based; conditions: in vivo
How it was run: (§3)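 Sprague-Dawley rats were dosed 1 mg/kg orally (n = 2) and 1 mg/kg iv (n = 2). Plasma concentration-time profiles were measured by LC/MS/MS and used for pharmacokinetic analysis.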

[17] = Plasma clearance in Sprague-Dawley rat at 1 mg/kg, po and 1 mg/kg, iv; format: ADME, organism-based; how it was run: as §3
[18] = Volume of distribution in Sprague-Dawley rat at 1 mg/kg, po and 1 mg/kg, iv; format: ADME, organism-based; conditions: in vivo, read-out: Vss; how it was run: as §3
[19] = Cmax in Sprague-Dawley rat at 1 mg/kg, po and 1 mg/kg, iv; format: ADME, organism-based; conditions: in vivo; how it was run: as §3
[20] = Tmax in Sprague-Dawley rat at 1 mg/kg, po and 1 mg/kg, iv; format: ADME, organism-based; conditions: in vivo; how it was run: as §3
[21] = Bioavailability in Sprague-Dawley rat at 1 mg/kg, po and 1 mg/kg, iv; format: ADME, organism-based; conditions: in vivo; how it was run: as §3

| SMILES | IC50 [4] [nM] | Ki [6] [nM] | also measured |
| --- | --- | --- | --- |
| Cc1ccc(NC(=O)C(C)C)cc1C1CCN(CCCNC(=O)C(c2ccccc2)c2ccccc2)CC1 | 27 | 3 | concentration at 2 h [1]: 59 ng/mL; concentration at 1 h [2]: 69 ng/mL; concentration at 4 h [3]: 75 ng/mL; concentration at 4 h [5]: 13 ng/g |
| CCC(C(=O)NCCCN1CCC(c2cccc(NC(=O)C(C)C)c2)CC1)(c1ccccc1)c1ccccc1 | 190 |  |  |
| CC(C)C(=O)Nc1cccc(C2CCN(CCCNC(=O)C(C)(c3ccccc3)c3ccccc3)CC2)c1 | 140 | 7.5 |  |
| CC(C)C(=O)Nc1cccc(C2CCN(CCCCCCNC(=O)C(c3ccccc3)c3ccccc3)CC2)c1 | 600 | 29 |  |
| CC(C)C(=O)Nc1cccc(C2CCN(CCCNC(=O)C(c3ccccc3)c3ccccc3)CC2)c1 | 25 | 1.9 | concentration at 2 h [1]: 12 ng/mL; concentration at 1 h [2]: 15 ng/mL; concentration at 4 h [3]: 15 ng/mL |
| CC(C)C(=O)Nc1cccc(C2CCN(CCCCNC(=O)C(c3ccccc3)c3ccccc3)CC2)c1 | 620 | 50 |  |
| CC(C)C(=O)Nc1cccc(C2CCN(CCCNC(=O)C(c3ccc(F)cc3)c3ccc(F)cc3)CC2)c1 | 13 | 1.4 |  |
| CC(C)C(=O)Nc1cccc(C2CCN(CCCCCNC(=O)C(c3ccccc3)c3ccccc3)CC2)c1 |  | 47 |  |
| CC(C)C(=O)Nc1cc(C2CCN(CCCNC(=O)C(c3ccc(F)cc3)c3ccc(F)cc3)CC2)c(F)cc1F | 34 | 1.8 | Vd [7]: 3.6 L/kg; clearance [8]: 60 mL/min/kg; clearance [9]: 40 mL/min/kg; Time (Rattus norvegicus [10]): 69.3 s; Cmax [11]: 80 ng/mL; Tmax [12]: 0.6 h; bioavailability [13]: 48%; half-life [14]: 2.1 h; Activity (Rattus norvegicus [15]): 69.3 s; minimal effective dose (Rattus norvegicus [15]; Rattus norvegicus, read-out: MED): 0.3 mg/kg |
| CCCCCC(C(=O)NCCCN1CCC(c2cccc(NC(=O)C(C)C)c2)CC1)(c1ccccc1)c1ccccc1 |  | 8.5 |  |
| CC(C)C(=O)Nc1c(F)cc(F)c(C2CCN(CCCNC(=O)C(c3ccc(F)cc3)c3ccc(F)cc3)CC2)c1F |  | 2.9 |  |
| Cc1ccc(NC(=O)C(C)C)cc1C1CCN(CCCNC(=O)[C@H](C)c2ccc(F)cc2)CC1 | 65 | 28 |  |
| Cc1ccc(NC(=O)C(C)C)cc1C1CCN(CCCNC(=O)C2(c3ccc(F)cc3)CCCC2)CC1 | 44 | 3.8 |  |
| Cc1ccc(C2CCN(CCCNC(=O)C(c3ccccc3)c3ccccc3)CC2)cc1NC(=O)C(C)C | > 1000 | 500 |  |
| Cc1ccc(NC(=O)C(C)C)cc1C1CCN(CCCNC(=O)C(O)(c2ccccc2)c2ccccc2)CC1 | 27 | 0.6 |  |
| CC(C)C(=O)Nc1cccc(C2CCN(CCNC(=O)C(c3ccccc3)c3ccccc3)CC2)c1 | 57 | 1.9 |  |
| Cc1ccc(NC(=O)C(C)C)cc1C1CCN(CCCNC(=O)[C@@H](C)c2ccc(F)cc2)CC1 | 26 | 10 | Vd [7]: 3.4 L/kg; clearance [8]: 55 mL/min/kg; clearance [9]: 25 mL/min/kg; Cmax [11]: 305 ng/mL; Tmax [12]: 2.2 h; bioavailability [13]: 81%; half-life [14]: 4.2 h |
| Cc1ccc(NC(=O)C(C)C)cc1C1CCN(CCCNC(=O)C2(c3ccc(F)cc3)CCCCC2)CC1 | 190 | 1.9 |  |
| Cc1ccc(NC(=O)C(C)C)cc1C1CCN(CCCNC(=O)C(c2ccc(F)cc2)c2ccc(F)cc2)CC1 | 27 | 0.62 |  |
| Cc1ccc(NC(=O)C(C)C)cc1C1CCN(CCCNC(=O)C(C)c2ccccc2)CC1 (single isomer, unassigned; form 1) | 68 | 34 |  |
| Cc1ccc(NC(=O)C(C)C)cc1C1CCN(CCCNC(=O)C(C)c2ccccc2)CC1 (single isomer, unassigned; form 2) | 130 | 37 |  |
| CNC1=Nc2ccc(Cl)cc2C(c2ccccc2)=[N+]([O-])C1 [CHLORDIAZEPOXIDE] |  |  | Time (Rattus norvegicus [10]): 85.1 s |
| COCC1=C(C(=O)OC)[C@H](c2ccc(F)c(F)c2)N(C(=O)NCCCN2CCC(c3cccc(NC(C)=O)c3)CC2)C(=O)N1 [SNAP-7941] |  | 0.25 | half-life [16]: 1.7 h; clearance [17]: 153 mL/min/kg; Vd [18]: 24 L/kg; Cmax [19]: 2.02 ng/mL; Tmax [20]: 4 h; bioavailability [21]: 6% |
